How the values were obtained:
[1] = target: Serine/threonine-protein kinase pim-1 (Homo sapiens) (UniProt P11309); test: Binding affinity to human recombinant PIM1 expressed in Escherichia coli assessed as thermal shift by differential scanning fluorimetry
Method in brief: (§1)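 Thermal-shift (DSF) binding assay with purified recombinant catalytic domains or proteins carrying an N- or C-terminal His6 tag or GST fusion. Purity was >95% by SDS/PAGE and identity was confirmed by MS. Protein was at 2 µM final in 10 mM HEPES pH 7.5 and 150 mM NaCl. Tm shift is reported, with 2 °C as the threshold for binding.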

[2] = target: Tyrosine-protein kinase Fes/Fps (Homo sapiens) (UniProt P07332); test: Binding affinity to human recombinant FES expressed in Escherichia coli assessed as thermal shift by differential scanning fluorimetry; method in brief: as §1
Chain of Tyrosine-protein kinase Fes/Fps (Homo sapiens) (P07332 whole entry): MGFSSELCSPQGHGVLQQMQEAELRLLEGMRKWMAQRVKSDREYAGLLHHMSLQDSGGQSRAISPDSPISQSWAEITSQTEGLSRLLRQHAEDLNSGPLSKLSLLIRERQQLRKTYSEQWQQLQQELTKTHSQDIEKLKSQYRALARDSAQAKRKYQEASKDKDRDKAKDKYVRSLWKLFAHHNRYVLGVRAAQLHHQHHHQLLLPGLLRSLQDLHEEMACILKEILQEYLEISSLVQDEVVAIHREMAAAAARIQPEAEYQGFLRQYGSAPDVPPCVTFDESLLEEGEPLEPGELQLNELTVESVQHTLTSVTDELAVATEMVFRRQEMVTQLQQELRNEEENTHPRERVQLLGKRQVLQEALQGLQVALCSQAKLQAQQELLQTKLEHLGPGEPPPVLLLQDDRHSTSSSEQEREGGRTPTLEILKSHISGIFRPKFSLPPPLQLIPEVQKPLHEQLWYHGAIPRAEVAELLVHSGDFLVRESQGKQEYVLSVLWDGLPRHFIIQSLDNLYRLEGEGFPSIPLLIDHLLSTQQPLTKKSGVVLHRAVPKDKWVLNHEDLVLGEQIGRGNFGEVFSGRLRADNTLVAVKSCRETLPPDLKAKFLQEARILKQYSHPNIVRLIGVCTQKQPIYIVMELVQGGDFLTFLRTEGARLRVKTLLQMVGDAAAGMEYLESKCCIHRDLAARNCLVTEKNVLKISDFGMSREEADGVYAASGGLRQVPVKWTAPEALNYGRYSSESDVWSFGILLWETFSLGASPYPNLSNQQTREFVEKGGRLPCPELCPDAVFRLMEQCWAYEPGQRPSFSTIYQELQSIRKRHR

[3] = target: Serine/threonine-protein kinase 10 (Homo sapiens) (UniProt O94804); test: Binding affinity to human recombinant LOK expressed in Escherichia coli assessed as thermal shift by differential scanning fluorimetry; method in brief: as §1
Chain of Serine/threonine-protein kinase 10 (Homo sapiens) (O94804 whole entry, looked up): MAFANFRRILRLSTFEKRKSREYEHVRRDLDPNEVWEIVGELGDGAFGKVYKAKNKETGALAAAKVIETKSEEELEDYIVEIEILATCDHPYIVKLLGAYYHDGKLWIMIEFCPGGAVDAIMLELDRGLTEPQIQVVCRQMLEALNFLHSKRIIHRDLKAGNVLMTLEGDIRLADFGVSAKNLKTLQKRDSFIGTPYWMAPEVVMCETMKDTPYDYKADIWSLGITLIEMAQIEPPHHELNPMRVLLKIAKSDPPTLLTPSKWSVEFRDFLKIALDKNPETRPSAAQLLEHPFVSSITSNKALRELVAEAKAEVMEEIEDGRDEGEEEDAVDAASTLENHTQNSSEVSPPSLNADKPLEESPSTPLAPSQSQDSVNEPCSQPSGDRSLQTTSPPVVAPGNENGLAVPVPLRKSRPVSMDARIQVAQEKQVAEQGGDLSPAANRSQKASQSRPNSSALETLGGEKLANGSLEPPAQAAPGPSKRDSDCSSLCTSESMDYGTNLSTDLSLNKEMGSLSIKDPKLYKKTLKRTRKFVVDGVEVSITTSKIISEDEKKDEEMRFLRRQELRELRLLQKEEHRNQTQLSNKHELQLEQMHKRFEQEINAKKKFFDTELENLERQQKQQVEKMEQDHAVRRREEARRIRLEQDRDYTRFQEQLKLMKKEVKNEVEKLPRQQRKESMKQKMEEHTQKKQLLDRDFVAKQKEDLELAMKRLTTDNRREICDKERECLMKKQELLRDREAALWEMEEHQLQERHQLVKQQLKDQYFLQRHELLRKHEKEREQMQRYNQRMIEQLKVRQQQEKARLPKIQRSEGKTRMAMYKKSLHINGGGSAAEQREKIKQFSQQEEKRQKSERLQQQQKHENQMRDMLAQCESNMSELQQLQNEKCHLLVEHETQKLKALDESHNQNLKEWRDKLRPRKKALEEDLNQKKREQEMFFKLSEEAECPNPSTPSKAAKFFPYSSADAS

[4] = target: T1, Carbonyl reductase [NADPH] 1 (Homo sapiens) (UniProt P16152); test: Binding affinity to human recombinant carbonyl reductase 1 expressed in Escherichia coli assessed as NADPH oxidation at 200 uM relative to isatin
T1 sequence (whole entry): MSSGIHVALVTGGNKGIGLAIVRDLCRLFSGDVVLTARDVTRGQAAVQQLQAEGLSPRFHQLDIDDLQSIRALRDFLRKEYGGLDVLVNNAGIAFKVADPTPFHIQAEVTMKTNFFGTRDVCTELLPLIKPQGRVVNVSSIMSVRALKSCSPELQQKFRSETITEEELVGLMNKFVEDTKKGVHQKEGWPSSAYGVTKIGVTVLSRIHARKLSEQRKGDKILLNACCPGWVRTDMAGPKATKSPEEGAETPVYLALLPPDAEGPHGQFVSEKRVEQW
Method in brief: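 Substrate test used 200 nM purified CBR1 and 200 µM NADPH, injected onto compound at 200 µM in 50 mM sodium phosphate pH 6.8 with 1 mM MgCl2. NADPH oxidation was read as the fluorescence decrease at 460 nm (excitation 355 nm). Rate came from linear regression after normalizing to the fluorescence rise on injection. Run in triplicate and expressed as % of the isatin rate.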

[5] = target: T2, Serine/threonine-protein kinase PLK4 (Homo sapiens) (UniProt O00444); test: Binding affinity to human recombinant PLK4 expressed in Escherichia coli assessed as thermal shift by differential scanning fluorimetry; method in brief: as §1
T2 sequence (whole entry): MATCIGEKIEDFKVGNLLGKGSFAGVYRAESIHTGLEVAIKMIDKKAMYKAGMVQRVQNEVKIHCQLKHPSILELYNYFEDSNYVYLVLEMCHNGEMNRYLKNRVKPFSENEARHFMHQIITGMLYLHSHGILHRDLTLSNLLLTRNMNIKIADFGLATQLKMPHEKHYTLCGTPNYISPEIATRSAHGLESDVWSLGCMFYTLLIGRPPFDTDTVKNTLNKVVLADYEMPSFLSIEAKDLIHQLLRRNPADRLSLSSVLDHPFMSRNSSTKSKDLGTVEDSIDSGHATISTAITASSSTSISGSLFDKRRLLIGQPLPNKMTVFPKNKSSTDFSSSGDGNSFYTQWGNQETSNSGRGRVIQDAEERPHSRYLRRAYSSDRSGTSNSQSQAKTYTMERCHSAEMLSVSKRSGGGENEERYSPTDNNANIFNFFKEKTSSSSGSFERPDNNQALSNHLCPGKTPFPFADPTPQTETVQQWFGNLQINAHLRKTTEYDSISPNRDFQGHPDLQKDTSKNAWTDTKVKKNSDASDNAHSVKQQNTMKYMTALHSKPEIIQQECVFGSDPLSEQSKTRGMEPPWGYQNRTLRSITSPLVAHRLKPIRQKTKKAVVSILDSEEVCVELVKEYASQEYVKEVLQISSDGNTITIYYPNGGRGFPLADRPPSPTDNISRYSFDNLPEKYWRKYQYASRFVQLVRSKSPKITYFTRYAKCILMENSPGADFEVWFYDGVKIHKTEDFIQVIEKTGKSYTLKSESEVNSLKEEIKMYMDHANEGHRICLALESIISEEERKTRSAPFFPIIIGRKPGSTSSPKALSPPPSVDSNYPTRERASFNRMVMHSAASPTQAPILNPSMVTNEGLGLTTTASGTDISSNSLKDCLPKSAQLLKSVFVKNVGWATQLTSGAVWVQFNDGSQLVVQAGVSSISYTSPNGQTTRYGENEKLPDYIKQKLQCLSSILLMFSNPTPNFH

[6] = target: Casein kinase I isoform gamma-1 (Homo sapiens) (UniProt Q9HCP0); test: Binding affinity to human recombinant CSNK1G1 expressed in Escherichia coli assessed as thermal shift by differential scanning fluorimetry; method in brief: as §1
Chain of Casein kinase I isoform gamma-1 (Homo sapiens) (Q9HCP0 whole entry, looked up, canonical isoform): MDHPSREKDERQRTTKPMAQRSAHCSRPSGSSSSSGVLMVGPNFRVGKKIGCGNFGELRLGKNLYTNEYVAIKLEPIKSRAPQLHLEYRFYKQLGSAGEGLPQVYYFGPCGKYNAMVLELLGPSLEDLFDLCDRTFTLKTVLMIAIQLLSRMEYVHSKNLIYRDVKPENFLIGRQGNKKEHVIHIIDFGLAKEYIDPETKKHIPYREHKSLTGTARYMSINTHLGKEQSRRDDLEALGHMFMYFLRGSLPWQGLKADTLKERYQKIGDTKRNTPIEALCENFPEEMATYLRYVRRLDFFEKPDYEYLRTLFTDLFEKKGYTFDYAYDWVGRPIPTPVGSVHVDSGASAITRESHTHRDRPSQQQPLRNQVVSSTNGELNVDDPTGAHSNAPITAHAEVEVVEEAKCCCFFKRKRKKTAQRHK

[7] = target: Heat shock protein HSP90 (Homo sapiens) (UniProt P07900+P08238)
[8] = target: T1, Carbonyl reductase [NADPH] 1 (Homo sapiens); test: Binding affinity to human recombinant carbonyl reductase 1 expressed in Escherichia coli assessed as thermal shift by differential scanning fluorimetry in presence of NADP+; method in brief: as §1
[9] = species: Homo sapiens; test: Binding affinity to human recombinant DYRK1 expressed in Escherichia coli assessed as thermal shift by differential scanning fluorimetry; method in brief: as §1
[10] = target: Serine/threonine-protein kinase pim-3 (Homo sapiens) (UniProt Q86V86); test: Binding affinity to human recombinant PIM3 expressed in Escherichia coli assessed as thermal shift by differential scanning fluorimetry; method in brief: as §1
[11] = target: Mitogen-activated protein kinase 6 (Homo sapiens) (UniProt Q16659); test: Binding affinity to human recombinant MAPK6 expressed in Escherichia coli assessed as thermal shift by differential scanning fluorimetry; method in brief: as §1
Chain of Mitogen-activated protein kinase 6 (Homo sapiens) (Q16659 whole entry): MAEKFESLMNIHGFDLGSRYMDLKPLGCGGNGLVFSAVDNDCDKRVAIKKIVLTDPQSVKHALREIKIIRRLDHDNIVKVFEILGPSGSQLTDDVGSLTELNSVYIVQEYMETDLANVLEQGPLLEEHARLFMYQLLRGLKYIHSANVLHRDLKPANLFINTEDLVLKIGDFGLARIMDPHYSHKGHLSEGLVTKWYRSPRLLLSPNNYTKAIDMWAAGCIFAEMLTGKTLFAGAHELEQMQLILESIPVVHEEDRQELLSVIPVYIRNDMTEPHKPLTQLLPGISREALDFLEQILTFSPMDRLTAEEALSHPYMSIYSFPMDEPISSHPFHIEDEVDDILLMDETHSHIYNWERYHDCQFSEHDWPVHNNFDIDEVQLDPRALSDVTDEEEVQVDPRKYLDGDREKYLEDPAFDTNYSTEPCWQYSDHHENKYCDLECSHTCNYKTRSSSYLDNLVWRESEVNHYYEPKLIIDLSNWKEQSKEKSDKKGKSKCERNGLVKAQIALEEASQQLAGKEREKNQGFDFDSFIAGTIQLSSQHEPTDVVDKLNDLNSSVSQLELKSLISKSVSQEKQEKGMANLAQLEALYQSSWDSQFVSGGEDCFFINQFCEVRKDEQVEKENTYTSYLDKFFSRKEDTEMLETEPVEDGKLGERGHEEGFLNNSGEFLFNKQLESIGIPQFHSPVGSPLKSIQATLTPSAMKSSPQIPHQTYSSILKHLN

[12] = target: T3, Carbonyl reductase [NADPH] 1 (Homo sapiens, UniProt P16152); test: Binding affinity to human recombinant carbonyl reductase 1 expressed in Escherichia coli assessed as NADPH oxidation using isatin as substrate
T3 sequence (P16152 whole entry): T1 sequence (whole entry)
Method in brief: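 Purified recombinant CBR1 (200 nM) and NADPH were added to compound in 50 mM sodium phosphate, pH 6.8, 1 mM MgCl2. NADPH oxidation was followed as the fluorescence decrease at 460 nm (excitation 355 nm). Rates came from linear regression after normalising to the fluorescence rise at injection. Compounds were titrated at two isatin levels, with no-protein background subtracted. Sigmoidal fit gave IC50, then Ki from the isatin concentration.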

Chain of Serine/threonine-protein kinase pim-1 (Homo sapiens) (P11309 whole entry, looked up, the tested form may be a part): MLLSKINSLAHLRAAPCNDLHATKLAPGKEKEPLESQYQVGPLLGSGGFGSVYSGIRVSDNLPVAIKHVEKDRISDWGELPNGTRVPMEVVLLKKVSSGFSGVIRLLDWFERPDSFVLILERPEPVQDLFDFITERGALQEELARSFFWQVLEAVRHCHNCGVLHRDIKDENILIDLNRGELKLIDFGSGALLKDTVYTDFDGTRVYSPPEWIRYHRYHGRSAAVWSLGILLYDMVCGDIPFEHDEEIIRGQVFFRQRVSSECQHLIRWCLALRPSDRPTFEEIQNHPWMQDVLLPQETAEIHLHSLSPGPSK

Q: Which Tm [1] does the source give for `COc1cc2c(c(OC)c1)C(=O)O[C@@H](C)CCCC(=O)[C@@H](C)CC/C=C/2` here?
A: Its Tm is under 2 °C.

Q: And the Tm [2]?
A: Its Tm is under 2 °C.

Q: What about the Tm [3] of the same compound?
A: Its Tm is under 2 °C.

Q: What about the Activity [4] of the same compound?
A: The Activity was 31.3%.

Q: What about the Tm [5] of the same compound?
A: Its Tm is under 2 °C.

Q: And the Tm [6]?
A: The Tm was under 2 °C.

Q: And the Tm [7]?
A: The Tm was under 2 °C.

Q: And the Tm [8]?
A: The Tm was under 2 °C.

Q: What about the Tm [9] of the same compound?
A: The Tm was under 2 °C.

Q: And the Tm [10]?
A: The Tm was under 2 °C.

Q: And the Tm [11]?
A: The Tm was under 2 °C.

Q: Which results are given for `C[C@H]1CCCC(=O)CCC/C=C/c2cc(O)cc(O)c2C(=O)O1`?
A: Tm [1]: 3 °C; Tm [2]: < 2 °C; Tm [3]: 4.6 °C; Activity [4]: 5.7%; Tm [5]: < 2 °C; Tm [6]: < 2 °C; Tm [7]: 2.3 °C; Tm [8]: 3.6 °C; Tm [9]: < 2 °C; Tm [10]: < 2 °C; Tm [11]: < 2 °C

Q: What does the source list for `COC1=C2C[C@@H](C)C[C@H](OC)[C@H](O)[C@@H](C)/C=C(\C)[C@H](OC(N)=O)[C@@H](OC)/C=C\C=C(/C)C(=O)NC(=CC1=O)C2=O`?
A: Tm [1]: < 2 °C; Tm [2]: < 2 °C; Tm [3]: < 2 °C; Tm [5]: < 2 °C; Tm [6]: < 2 °C; Tm [8]: < 2 °C; Tm [9]: < 2 °C; Tm [10]: < 2 °C; Tm [11]: < 2 °C

Q: With `C[C@@H]1C[C@H]2O[C@@H]2/C=C\C=C\C(=O)Cc2c(Cl)c(O)cc(O)c2C(=O)O1` [RADICICOL] as the compound, how does the Tm [1] read?
A: Its Tm is under 2 °C.

Q: What about the Tm [2] of the same compound?
A: The Tm was under 2 °C.

Q: And the Tm [3]?
A: The Tm was under 2 °C.

Q: And the IC50 [12]?
A: The IC50 was 3270 nM.

Q: And the Ki [12]?
A: The Ki was 520 nM.

Q: And the Tm [5]?
A: The Tm was under 2 °C.

Q: What about the Tm [6] of the same compound?
A: Its Tm is under 2 °C.

Q: What about the Tm [8] of the same compound?
A: Its Tm is 4.6 °C.

Q: And the Tm [9]?
A: Its Tm is under 2 °C.

Q: And the Tm [10]?
A: Its Tm is under 2 °C.

Q: And the Tm [11]?
A: The Tm was under 2 °C.

Q: Which results are given for `COc1cc(O)c2c(c1)/C=C/CC[C@H](C)C(=O)CCC[C@H](C)OC2=O`?
A: Tm [1]: < 2 °C; Tm [2]: < 2 °C; Tm [3]: < 2 °C; Activity [4]: 1.5%; Tm [5]: < 2 °C; Tm [6]: < 2 °C; Tm [7]: < 2 °C; Tm [8]: < 2 °C; Tm [9]: < 2 °C; Tm [10]: < 2 °C; Tm [11]: < 2 °C

Q: What does the source list for `C[C@H]1CCCC(=O)[C@@H](C)CC/C=C/c2cc(O)cc(O)c2C(=O)O1`?
A: Tm [1]: 2.2 °C; Tm [2]: < 2 °C; Tm [3]: < 2 °C; IC50 [12]: 210 nM; Ki [12]: 40 nM; Tm [5]: < 2 °C; Tm [6]: < 2 °C; Tm [7]: < 2 °C; Tm [8]: 3.9 °C; Tm [9]: < 2 °C; Tm [10]: < 2 °C; Tm [11]: < 2 °C

Q: Which Tm [1] does the source give for `COc1cc2c(c(OC)c1)C(=O)O[C@@H](C)CCC[C@@H](O)[C@@H](C)CC/C=C/2` here?
A: The Tm was under 2 °C.

Q: What about the Tm [2] of the same compound?
A: Its Tm is under 2 °C.

Q: And the Tm [3]?
A: The Tm was under 2 °C.

Q: And the Tm [5]?
A: Its Tm is under 2 °C.

Q: What about the Tm [6] of the same compound?
A: Its Tm is under 2 °C.

Q: And the Tm [7]?
A: The Tm was under 2 °C.

Q: And the Tm [8]?
A: Its Tm is under 2 °C.

Q: And the Tm [9]?
A: The Tm was under 2 °C.

Q: And the Tm [10]?
A: Its Tm is under 2 °C.

Q: And the Tm [11]?
A: The Tm was under 2 °C.
